This is an account of results in ChEMBL document CHEMBL1126643, “Synthesis and evaluation of 2-pyridinone derivatives as HIV-1-specific reverse transcriptase inhibitors. 4. 3-[2-(Benzoxazol-2-yl)ethyl]-5-ethyl-6-methylpyridin-2(1H)-one and analogues” (J Med Chem, 1993).

A value given as a limit tells only on which side of the number the result lay.

Data set [1] deals with T1, Human immunodeficiency virus type 1 reverse transcriptase (Human immunodeficiency virus 1, UniProt Q72547). Description: Tested for inhibition against HIV-1 RT (used (poly)rC-(oligo)dG as the template).
Data set [2] in a line: Plasma equilibrium dissociation constant was determined. Format: functional, cell-free, Homo sapiens. A digest of the protocol: (§1)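 Compound from 1 mM DMSO stock added to pH 7.4 phosphate/NaCl buffer with human plasma (10-fold diluted plasma), initial compound 10 μM; triplicate aliquots centrifuged through filter tubes, filtrate analysed by HPLC.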
Data set [3] has as its target Human immunodeficiency virus type 1 reverse transcriptase (Human immunodeficiency virus 1) (UniProt Q72547). Description: Cell culture inhibitor concentration required to inhibit the spread of HIV-1 strain III B infection in MT-4 human T-lymphoid cells. Format: functional, cell-based.
A short description of data set [4]: Percent unbound determined for whole normal human plasma. The class given is functional. A digest of the protocol:
as §1

Data set [5] in a line: Half life was determined. Format: ADME. As to conditions: 0.1 N HCl in 90% ethanol. A digest of the protocol: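 Acid hydrolysis: stock aliquot added to stirred ethanol/1 N HCl (8.9:1.0 mL) at 37 °C; aliquots withdrawn at intervals, quenched into pH 7.7 0.1 M MES buffer and analysed by HPLC.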
Data set [6] concerns the target T1, Human immunodeficiency virus type 1 reverse transcriptase. The data set is described as follows: Inhibition against HIV-1 RT (used (poly)rC-(oligo)dG as the template); not characterized.

Regarding `CCc1c[nH]c(=O)c(CCc2nc3ccccc3o2)c1`, 0.177 µM corresponded to half-maximal inhibition in data set [1] (IC50).

`CCc1cc(CCc2nc3c(Cl)ccc(Cl)c3o2)c(O)nc1C`: the Kd in data set [2] amounted to 0.76 µM. This compound showed an IC95 in data set [3] of 0.05 µM. Also, the Unbound in data set [4] was determined as 0.1%.

In turn, `CCc1cc(CCc2ccccc2)c(=O)[nH]c1C` gave an IC50 in data set [1] of 50 µM.

As for `CCCc1cc(CCc2nc3c(Cl)ccc(Cl)c3o2)c(=O)[nH]c1C`, in data set [1], the IC50 was 0.034 µM.

`CCc1cc(CCc2cc3ccccc3o2)c(O)nc1C` showed a half-maximal inhibitory concentration (IC50) in data set [1] of 0.13 µM.

In the case of `CCc1cc(CCC(=O)Nc2ccccc2O)c(=O)[nH]c1C`, the IC50 in data set [1] worked out at 5.4 µM.

In turn, `CCc1cc(CCC2=NC3CCCCC3O2)c(=O)[nH]c1C` (stereo not drawn) returned an IC50 in data set [1] of 0.058 µM.

In turn, `CCc1cc(CCc2cc3cnccc3o2)c(O)nc1C` registered an IC50 in data set [1] of 13.5 µM.

In data set [3], `CCc1cc(NCc2nc3ccccc3o2)c(O)nc1C` gave an IC95 of 0.8 µM. The compound further returned a half-life in data set [5] of 35 min.

Take `CCc1cc(CCc2nc3cc(F)ccc3o2)c(=O)[nH]c1C`: in data set [1], the midpoint of inhibition, the IC50, lay at 1.7 µM.

Compound `CCc1cc(CCc2nc3c(F)ccc(F)c3o2)c(O)nc1C` displayed a dissociation constant Kd in data set [2] of 18.2 µM. The same compound had an IC95 in data set [3] of 0.05 µM. The compound also registered an Unbound in data set [4] of 3%. Also, it took 0.014 µM to reach half-maximal inhibition in data set [1] (IC50).

Regarding `Cc1nc(O)c(CCc2nc3ccccc3o2)cc1N(C)C`, the IC50 in data set [1] is 1.85 µM.

In data set [5], `CCc1cc(OCc2nc3c(Cl)ccc(Cl)c3o2)c(=O)[nH]c1C` registered a half-life of 11 min. Besides, in data set [1], the IC50 was found to be 0.088 µM.

In data set [1], `CCC1=C(C)NC(N)C(CCc2nc3ccccc3o2)=C1` (stereo not drawn) had an IC50 of 100 µM.

For `CCc1cc(CCc2nc3c(F)cccc3o2)c(=S)[nH]c1C`, the midpoint of inhibition in data set [1], the IC50, lay at 0.013 µM. This IC50 is about 7700-fold lower than that of the compound before.

On to `Cc1cc(CCc2nc3ccccc3o2)c(O)nc1C`, for which, in data set [1], the IC50 is 0.17 µM.

`CCc1cc(CCc2nc3cccc(C)c3o2)c(=O)[nH]c1C` returned an IC50 in data set [1] of 0.04 µM. This IC50 is about 4.2-fold lower than that of the compound before.

In turn, `CCc1cc(CCc2ccc3ccccc3c2)c(=O)[nH]c1C` gave an IC50 in data set [1] of 8.4 µM.

`CCc1cc(CCc2nc3c(Cl)cccc3o2)c(S)nc1C` showed an IC50 in data set [1] of 0.03 µM.

The compound `Cc1[nH]c(=O)c(CCc2nc3ccccc3o2)cc1C(C)C` had an IC50 in data set [1] of 0.048 µM.

`CCc1cc(CCc2nc3c(C)ccc(C)c3o2)c(S)nc1C` had an IC95 in data set [3] of 0.2 µM.

Consider `CCc1cc(CCc2ncc(-c3ccccc3)o2)c(O)nc1C`, for which the IC50 in data set [1] came to 0.385 µM.

Compound `CCc1cc(CCc2nc3ccccc3o2)c(S)nc1C` registered an IC95 in data set [3] of 0.2 µM. The compound further registered an IC50 in data set [1] of 0.024 µM.

For the compound `CCc1cc(CCc2nc3c(Cl)ccc(Cl)c3o2)c(=O)[nH]c1C`, inhibition in data set [1] was half-maximal at 0.014 µM (IC50).

`Cc1nc(O)c(CCc2nc3ccccc3o2)cc1C#N` returned an IC50 in data set [1] of 0.31 µM.

In turn, `Cc1nc(O)c(CCc2nc3ccccc3o2)cc1CO` showed an IC50 in data set [1] of 3.4 µM. This IC50 is about 11-fold higher than that of the compound before.

`CCc1cc(/C=C/c2nc3ccccc3o2)c(O)nc1C` displayed an IC50 in data set [1] of 5.9 µM.

Consider `CCc1cc(CCC(=O)Nc2c(O)cc(Cl)cc2Cl)c(O)nc1C`, for which the IC50 in data set [1] is > 300 µM.

For the compound `CCc1cc(CCc2nc3cccc(Cl)c3o2)c(=S)[nH]c1C`, the IC50 in data set [1] came to 0.029 µM.

With `CCc1cc(CCc2nc3c(C)ccc(C)c3o2)c(=O)[nH]c1C`, in data set [1], the IC50 was determined as 0.028 µM.

Compound `CCc1cc(SCc2nc3c(Cl)ccc(Cl)c3o2)c(O)nc1C` yielded an IC95 in data set [3] of 0.05 µM. In other words, the double-digit nanomolar range.

As for `COCc1cc(CCc2nc3ccccc3o2)c(=O)[nH]c1C`, in data set [1], it took 2.1 µM to reach half-maximal inhibition (IC50).

In turn, `CCc1cc(CCCc2nc3ccccc3o2)c(O)nc1C` registered an IC50 in data set [1] of 16 µM. Compared with the last compound, the IC50 is about 7.6-fold higher.

Regarding `CCc1cc([S+]([O-])Cc2nc3c(Cl)ccc(Cl)c3o2)c(O)nc1C` (stereo not drawn), in data set [1], the midpoint of inhibition, the IC50, lay at 1.4 µM.

For `CCc1cc(/C=C\c2nc3ccccc3o2)c(=O)[nH]c1C`, the midpoint of inhibition in data set [1], the IC50, lay at 3 µM.

Turning to `CCc1cc(CCc2nc3c(F)ccc(F)c3o2)c(=S)[nH]c1C`, the IC50 in data set [1] amounted to 0.015 µM.

Regarding `Cc1[nH]c(=O)c(CCc2nc3ccccc3o2)cc1C(N)=O`, half-maximal inhibition in data set [1] (IC50) required 41.5 µM.

Take `CCc1cc(CNc2nc3ccccc3o2)c(O)nc1C`: it took 10 µM to reach the 95% level in data set [3] (IC95). Half-maximal inhibition in data set [1] (IC50) was put at 1.25 µM.

The compound `CCc1cc(S(=O)(=O)Cc2nc3c(Cl)ccc(Cl)c3o2)c(O)nc1C` displayed an IC50 in data set [1] of 0.205 µM.

The compound `CCc1cc(CCc2nc3c(C)cccc3o2)c(=O)[nH]c1C` yielded an IC50 in data set [1] of 0.033 µM. Compared with the last compound, the IC50 is about 6.2-fold lower.

Regarding `CCc1cc(CCc2nc3cccc(F)c3o2)c(S)nc1C`, it took 0.2 µM to reach the 95% level in data set [3] (IC95).

As to `CCc1cc(NCC(=O)Nc2c(O)cc(Cl)cc2Cl)c(O)nc1C`, in data set [1], the half-maximal inhibitory concentration (IC50) is > 300 µM.

Compound `CCc1cc(CCc2nc3cccc(F)c3o2)c(=S)[nH]c1C` had an IC50 in data set [1] of 0.043 µM. This lies in the double-digit nanomolar range.

The compound `CCc1cc(CCc2nc3ccccc3o2)c(O)nc1C` gave a Kd in data set [2] of 21.6 µM. Also, the 95% effect concentration (IC95) in data set [3] was found to be 0.1 µM. This compound gave an Unbound in data set [4] of 4%. Besides, the half-life in data set [5] was 218 min. In addition, in data set [1], 0.023 µM corresponded to half-maximal inhibition (IC50).

`CCc1cc(NCC(=O)Nc2ccccc2O)c(O)nc1C`: in data set [6], the IC50 result was “not characterized”.

Turning to `CCc1cc(OCc2nc3c(Cl)ccc(Cl)c3o2)c(O)nc1C`, the IC95 in data set [3] amounted to 0.2 µM.

Regarding `CCc1cc(OCc2nc3ccccc3o2)c(=O)[nH]c1C`, the half-life in data set [5] was 12 min. The compound further came in with an IC50 in data set [1] of 0.191 µM.

`CCc1cc(CCc2ccc3ccccc3n2)c(O)nc1C` displayed an IC50 in data set [1] of 2.45 µM.

For `CCc1cc(OCC(=O)Nc2ccccc2O)c(O)nc1C`, the IC50 result in data set [6] is recorded as “not characterized”.

As for `CCc1cc(NCc2nc3c(Cl)ccc(Cl)c3o2)c(O)nc1C` [L-697661], in data set [3], the 95% effect level (IC95) was put at 0.1 µM. For the same compound, the Unbound in data set [4] was found to be 0.4%. The compound also registered a half-life in data set [5] of 17 min. The same compound gave an IC50 in data set [1] of 0.02 µM.

For the compound `Cc1nc(O)c(CCc2nc3ccccc3o2)cc1-c1ccccc1`, the IC50 in data set [1] came out at 1.1 µM.

As for `CCc1cc(CCc2nc3c(C)ccc(C)c3o2)c(=S)[nH]c1C`, the IC50 in data set [1] came out at 0.052 µM.

On to `CCc1cc(CCc2nc3c(C)ccc(C)c3o2)c(O)nc1C`, for which the Kd in data set [2] is 1.21 µM. This compound also gave a 95% effect concentration (IC95) in data set [3] of 0.3 µM. In addition, in data set [4], the Unbound is 0.2%.

In data set [1], `CCc1cc(CCc2ccccn2)c(O)nc1C` had an IC50 of 260 µM.

Take `CCc1cc(CCc2nc3c(Cl)ccc(Cl)c3o2)c(S)nc1C`: it took 0.1 µM to reach the 95% level in data set [3] (IC95). The compound also gave an IC50 in data set [1] of 0.03 µM.

In data set [3], `CCc1cc(CCc2nc3c(F)ccc(F)c3o2)c(S)nc1C` registered an IC95 of 0.2 µM.

Regarding `CCc1cc(CCc2nc3c(F)cccc3o2)c(S)nc1C`, the 95% effect level in data set [3] (IC95) was put at 0.1 µM.

`CCc1cc(CCc2nc3ccc(F)cc3o2)c(O)nc1C`: the IC50 in data set [1] was 0.442 µM.

For the compound `CCc1cc(SCc2nc3c(Cl)ccc(Cl)c3o2)c(=O)[nH]c1C`, in data set [5], the half-life worked out at 34 min. Also, the IC50 in data set [1] stood at 0.011 µM.

`CCCc1cc(CCc2nc3ccccc3o2)c(O)nc1C` gave an IC50 in data set [1] of 0.083 µM.

`CCc1cc(Cc2nc3ccccc3o2)c(O)nc1C` registered an IC50 in data set [1] of 45 µM.

In turn, `CCc1cc(CCc2nc3cccc(Cl)c3o2)c(S)nc1C` yielded an IC95 in data set [3] of 0.2 µM.

For `CCc1cc(CCc2nc3cccc(F)c3o2)c(O)nc1C`, in data set [2], binding was characterised by a dissociation constant (Kd) of 8.16 µM. The same compound returned an Unbound in data set [4] of 1.4%. Moreover, in data set [1], inhibition was half-maximal at 0.037 µM (IC50).

In turn, `Cc1cc(CCc2nc3c(Cl)ccc(Cl)c3o2)c(=O)[nH]c1C` came in with an IC50 in data set [1] of 0.097 µM.

In data set [2], `CCc1cc(CCc2nc3c(C)cccc3o2)c(O)nc1C` gave a Kd of 2.45 µM. The compound also showed an IC95 in data set [3] of 0.1 µM. The compound also registered an Unbound in data set [4] of 0.4%.

The compound `CCc1cc(CCc2nc3ccc(C)cc3o2)c(=O)[nH]c1C` came in with an IC50 in data set [1] of 0.172 µM.

Consider `CCc1cc(CCc2nc3cccc(Cl)c3o2)c(O)nc1C`, for which the Kd in data set [2] turned out to be 4.16 µM. This compound displayed an IC95 in data set [3] of 0.1 µM. The compound also showed an Unbound in data set [4] of 0.7%. In addition, the IC50 in data set [1] was found to be 0.039 µM.

Regarding `CCc1cc(CCc2nc3c(F)cccc3o2)c(O)nc1C`, the Kd in data set [2] is 24 µM. In data set [3], this compound yielded an IC95 of 0.05 µM. Further, in data set [4], the Unbound is recorded as 4%. For the same compound, the IC50 in data set [1] stood at 0.015 µM.

In data set [2], `CCc1cc(CCc2nc3c(Cl)cccc3o2)c(O)nc1C` registered a Kd of 17.6 µM. Moreover, the IC95 in data set [3] came out at 0.1 µM. Moreover, the Unbound in data set [4] was found to be 3%. The same compound gave an IC50 in data set [1] of 0.062 µM.
